Results on 23 molecules are retold here after ChEMBL document CHEMBL1143012, “Synthesis and pharmacological in vitro and in vivo evaluations of novel triazole derivatives as ligands of the ghrelin receptor. 1” (J Med Chem, 2007).

Square brackets hold non-standard residues; d marks the D form. Peptide text beside a SMILES is read from it. dTrp(2-Me) = Cc1[nH]c2ccccc2c1C[C@@H](N)C(=O)O A value given as a limit tells only on which side of the number the result lay.

By IC50 is commonly meant the concentration needed to halve the response being measured. Low readings indicate greater potency in that assay, high ones weaker potency in that assay. A word on the Kb: it is the equilibrium dissociation constant of an antagonist, usually derived from a functional assay. What is called EC50 is the concentration that produces a half-maximal response.

The target of test [1] is T1, Growth hormone secretagogue receptor type 1 (Homo sapiens, UniProt Q92847). The test is described as follows: Antagonist activity at human GHS1a receptor expressed in CHO cells assessed as inhibition of ghrelin-induced intracellular calcium mobilization. In kind it is functional, cell-based. In outline: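 Calcium flux (Fluo-4AM, ex 485/em 525 nm) in CHO cells transiently expressing hGHS-R1a. Antagonist inhibition curves against 0.1 µM ghrelin give IC50; Kb by Cheng-Prusoff, with Schild analysis of ghrelin EC50 shifts for pA2 and exact Kb. Signal as percentage of 10 µM ghrelin response; duplicates, at least three experiments.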

Test [2] deals with T1, Growth hormone secretagogue receptor type 1. The experiment in a line: Displacement of [125I-His9]ghrelin from human GHS1a receptor expressed in LLC PK1 cells. The class given is cell-based. In outline:
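Membranes from LLC PK-1 cells transiently electroporated with hGHS-R1a (harvested about 48 h), 10 µg protein, incubated 60 min at 25 °C with 60 pM 125I-His9-ghrelin in Tris pH 7.3/MgCl2/EDTA/bacitracin buffer. Filtered, washed, gamma counted; nonspecific binding with 10 µM ghrelin. Triplicates, at least three experiments.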

Test [3] has the same target. The test is described as follows: Activity at human GHS1a receptor expressed in CHO cells assessed as intracellular calcium mobilization relative to 0.1 uM ghrelin. The class given is functional, cell-based. (A change in cytosolic calcium serves as a functional read-out for many receptors and channels.)
Test [4] concerns Rattus norvegicus. The test is described as follows: Stimulation of cumulative food intake per 100 g body weight in Sprague-Dawley rat at 160 ug/kg, sc at 6 hrs. In kind it is functional. Put shortly:
(§1)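 Male Sprague-Dawley rats (125-150 g), singly housed and trained, given compound sc alone (cumulative food intake as g/100 g body weight, weighed hourly to 6 h); percentage variation calculated as (compound minus hexarelin 80 µg/kg intake)/hexarelin intake at 6 h. Mean ± SEM, ANOVA with Dunnett's test.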

Test [5] concerns Rattus norvegicus. The test is described as follows: Stimulation of cumulative food intake in Sprague-Dawley rat at 160 ug/kg, sc at 6 hrs relative to 80 ug/kg hexarelin. The class given is functional. Put shortly:
as §1

The target in test [6] is T1, Growth hormone secretagogue receptor type 1. The test is described as follows: Agonist activity at human GHS1a receptor expressed in CHO cells assessed as induction of intracellular calcium mobilization. The class given is functional, cell-based. Particulars: for Activity: filed as partial agonist. In outline: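 CHO cells transiently expressing hGHS-R1a via electroporation, Fluo-4AM loaded (1 µM, 1 h, 37 °C), calcium fluorescence read 60 s at ex 485/em 525 nm. EC50 from agonist dose-response curves, response as percentage of maximal signal from 10 µM ghrelin; triplicates, means of at least three experiments.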

Test [7] concerns Rattus norvegicus. The test is described as follows: Stimulation of cumulative food intake in Sprague-Dawley rat at 80 ug/kg, sc at 6 hrs. In kind it is functional. Put shortly: as §1
The subject of test [8] is Rattus norvegicus. The test is described as follows: Effect on growth hormone secretion in Sprague-Dawley rat at 80 ug/kg, sc. The class given is functional. In outline:
(§2)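 Male 10-day-old Sprague-Dawley pups (~25 g), groups of eight, separated from dams 1 h before. Compounds in DMSO diluted with saline, sc; hexarelin 80 µg/kg, test compound 160 µg/kg; with combined treatment compound given 10 min before hexarelin. Killed 15 min later; plasma GH by rat GH enzyme immunoassay, ng/mL.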

The subject of test [9] is Rattus norvegicus. The test is described as follows: Inhibition of hexarelin-stimulated cumulative food intake in Sprague-Dawley rat at 160 ug/kg, sc at 6 hrs. The class given is functional. Put shortly: (§3)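 Male Sprague-Dawley rats (125-150 g), singly housed, acclimated and trained. Compound given sc at 0, 20, 80, 160 or 320 µg/kg at -10 min, then hexarelin 80 µg/kg sc at time 0. Food weighed hourly for 6 h, normalized as g/100 g body weight; 7-8 determinations, one-way ANOVA with Dunnett's test.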

Test [10] has as its system Rattus norvegicus. The test is described as follows: Inhibition of hexarelin-stimulated cumulative food intake in Sprague-Dawley rat at 320 ug/kg, sc at 6 hrs. The class given is functional. In outline:
as §3

The subject of test [11] is Rattus norvegicus. The test is described as follows: Effect on growth hormone secretion in Sprague-Dawley rat at 160 ug/kg, sc. The class given is functional. In outline:
as §2

Test [12] relates to Rattus norvegicus. The test is described as follows: Inhibition of hexarelin-stimulated cumulative food intake in Sprague-Dawley rat at 80 ug/kg, sc at 6 hrs. The class given is functional. In outline: as §3
The subject of test [13] is Rattus norvegicus. The test is described as follows: Inhibition of hexarelin-stimulated cumulative food intake in Sprague-Dawley rat at 20 ug/kg, sc at 6 hrs. In kind it is functional. Put shortly: as §3

T1 sequence (Q92847 whole entry): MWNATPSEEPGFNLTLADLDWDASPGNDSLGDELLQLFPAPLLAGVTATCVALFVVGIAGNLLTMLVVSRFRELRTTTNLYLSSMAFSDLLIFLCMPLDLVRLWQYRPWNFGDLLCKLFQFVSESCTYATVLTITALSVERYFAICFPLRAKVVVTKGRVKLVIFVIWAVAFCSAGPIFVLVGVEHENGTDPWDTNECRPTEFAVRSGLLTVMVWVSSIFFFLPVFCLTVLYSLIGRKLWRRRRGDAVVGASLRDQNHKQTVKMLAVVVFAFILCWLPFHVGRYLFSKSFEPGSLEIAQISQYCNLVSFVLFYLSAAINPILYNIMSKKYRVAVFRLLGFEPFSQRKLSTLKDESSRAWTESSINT

`COc1cc(Cn2c(CCc3ccccc3)nnc2[C@@H](Cc2c[nH]c3ccccc23)NC(=O)C(C)(C)N)cc(OC)c1`: the Activity result in test [1] (filed as antagonist) is “Antagonist”; in test [3], 0%. In [2], this molecule displayed a concentration for half-maximal inhibition (IC50) greater than 1000 nM.
`COc1ccc(Cn2c(Cc3ccccc3)nnc2[C@@H](Cc2c[nH]c3ccccc23)NC(=O)C(C)(C)N)cc1`: the Activity with Rattus norvegicus [4] is 0.17 g; with Rattus norvegicus [5] it was -31%; in [1] (filed as antagonist), “Antagonist”; in test [3], 0%. This molecule yielded an IC50 in test [2] of 121 nM.
With `COc1ccc(Cn2c(CCc3ccccc3)nnc2[C@@H](Cc2c[nH]c3ccccc23)NC(=O)C(C)(C)N)c(OC)c1`, the Kb in test [1] was determined as 17 nM. Also, the IC50 in test [2] is 60 nM. Moreover, the Activity in test [3] worked out at 0%.
With `COc1ccc(Cn2c(Cc3ccccc3)nnc2[C@@H](Cc2c[nH]c3ccccc23)NC(=O)C(C)(C)N)c(OC)c1`, the Activity result in test [1] (filed as antagonist) was “Antagonist”; in [3], 0%. The half-maximal inhibitory concentration (IC50) in [2] is 560 nM.
Take `COc1ccc(Cn2c(CCc3ccccc3)nnc2[C@@H](Cc2c[nH]c3ccccc23)NC(=O)C(C)(C)N)cc1`: the Activity with Rattus norvegicus [4] is 0.2 g; in the test on Rattus norvegicus [5], -10%; in test [3] it was 0%. Also, in test [1], the antagonist dissociation constant (Kb) was determined as 5 nM. The same molecule had an IC50 in [2] of 11 nM.
On to `Cc1ccc(Cn2c(CCc3c[nH]c4ccccc34)nnc2[C@@H](Cc2c[nH]c3ccccc23)NC(=O)C(C)(C)N)cc1`, for which the Activity in the test on Rattus norvegicus [4] was 0.3 g; in the test with Rattus norvegicus [5], -49%; in test [3], 69%. For the same molecule, the EC50 in [6] was 630 nM.
Turning to `COc1ccc(Cn2c(CCc3c[nH]c4ccccc34)nnc2[C@@H](Cc2c[nH]c3ccccc23)NC(=O)C(C)(C)N)c(OC)c1`, the Activity with Rattus norvegicus [4] was 0.06 g; in the test on Rattus norvegicus [5] it was -63%; in [3], 0%. Moreover, the Kb in test [1] was found to be 14 nM. The molecule also returned an IC50 in [2] of 108 nM.
As for `Cc1[nH]c2ccccc2c1C[C@@H](NC(=O)[C@@H](N)Cc1c[nH]cn1)C(=O)N[C@@H](C)C(=O)N[C@@H](Cc1c[nH]c2ccccc12)C(=O)N[C@H](Cc1ccccc1)C(=O)N[C@@H](CCCCN)C(N)=O` [EXAMORELIN] (H-H[dTrp(2-Me)]AW[dF]K-NH2), the Activity in the test with Rattus norvegicus [7] turned out to be 1.01 g; in the test on Rattus norvegicus [8] it was 170 ng/mL.
On to `CC(C)(N)C(=O)N[C@H](Cc1c[nH]c2ccccc12)c1nnc(CCCc2c[nH]c3ccccc23)n1CCc1c[nH]c2ccccc12`, for which the Activity is 0.22 g in the test with Rattus norvegicus [4], 54% with Rattus norvegicus [5] and 85% in [3]. Moreover, the EC50 in test [6] came out at 140 nM. This molecule displayed a half-inhibitory concentration (IC50) in test [2] of 14 nM.
On to `COc1ccccc1Cn1c(CCc2ccccc2)nnc1[C@@H](Cc1c[nH]c2ccccc12)NC(=O)C(C)(C)N`, for which the values for the Activity (in the test on Rattus norvegicus [4]; in the test with Rattus norvegicus [5]; in test [3]) were 0.29 g, -57% and 80%, respectively. For the same molecule, in test [6], the EC50 came to 98 nM.
As to `COc1ccc(Cn2c(CCc3c[nH]c4ccccc34)nnc2[C@@H](Cc2c[nH]c3ccccc23)NC(=O)C(C)(C)N)cc1`, the Activity was 0.06 g with Rattus norvegicus [4], -31% in the test with Rattus norvegicus [5] and 0% in test [3].
In the case of `CC(C)(N)C(=O)N[C@H](Cc1c[nH]c2ccccc12)c1nnc(CCc2c[nH]c3ccccc23)n1CCc1c[nH]c2ccccc12`, the Activity in the test with Rattus norvegicus [4] is 0.27 g; in the test with Rattus norvegicus [5], -25%; in test [6], “Partial agonist”; in test [3], 82%. Moreover, the IC50 in test [2] was found to be 150 nM.
Turning to `Cc1ccc(Cn2c(CCCc3ccccc3)nnc2[C@@H](Cc2c[nH]c3ccccc23)NC(=O)C(C)(C)N)cc1`, the Activity was 0.74 g with Rattus norvegicus [4], -55% with Rattus norvegicus [5] and 16% in test [3]. Further, the 50% effective concentration (EC50) in test [6] turned out to be 12 nM. Besides, the IC50 in test [2] turned out to be 21 nM.
As to `CC(C)(N)C(=O)N[C@H](Cc1c[nH]c2ccccc12)c1nnc(CCc2c[nH]c3ccccc23)n1Cc1ccccc1`, the values for the Activity with Rattus norvegicus [4] and with Rattus norvegicus [5] were 0.02 g and -4%, respectively. Besides, in test [6], the concentration for a half-maximal effect (EC50) was determined as 64 nM. In addition, the IC50 in [2] worked out at 15 nM.
Regarding `CC(C)(N)C(=O)N[C@H](Cc1c[nH]c2ccccc12)c1nnc(CCCc2c[nH]c3ccccc23)n1CCc1ccccc1`, the Activity in the test on Rattus norvegicus [4] is 0.75 g; with Rattus norvegicus [5], -21%; in [3], 18%. The EC50 in [6] was 15 nM. Besides, the concentration for half-maximal inhibition (IC50) in test [2] was 11 nM.
As for `CC(C)(N)C(=O)N[C@H](Cc1c[nH]c2ccccc12)c1nnc(CCCc2c[nH]c3ccccc23)n1Cc1ccccc1`, the Activity with Rattus norvegicus [4] is 0.01 g; with Rattus norvegicus [9] it was 0.25 g; in the test on Rattus norvegicus [10], 0.08 g; with Rattus norvegicus [5] it was -97%; with Rattus norvegicus [11], 13 ng/mL; in the test on Rattus norvegicus [12], 0.25 g. Further, the figures for the Activity (in [3]; in the test on Rattus norvegicus [13]) were 30% and 0.46 g, respectively. The EC50 in test [6] was found to be 49 nM. The IC50 in test [2] came out at 33 nM.
For `COc1ccc(Cn2c(Cc3c[nH]c4ccccc34)nnc2[C@@H](Cc2c[nH]c3ccccc23)NC(=O)C(C)(C)N)cc1`, the Activity entry in [1] (filed as antagonist) was “Antagonist”; in test [3], 0%. The molecule also had an IC50 in test [2] of 660 nM.
Consider `COc1cccc(Cn2c(CCc3ccccc3)nnc2[C@@H](Cc2c[nH]c3ccccc23)NC(=O)C(C)(C)N)c1`, for which the figures for the Activity (in the test on Rattus norvegicus [4]; in the test on Rattus norvegicus [5]; in [3]) were 0.01 g, -37% and 82%, respectively. In test [6], the half-maximal effective concentration (EC50) came to 45 nM.
With `COc1ccc(Cn2c(CCCc3ccccc3)nnc2[C@@H](Cc2c[nH]c3ccccc23)NC(=O)C(C)(C)N)cc1`, the Kb in [1] was determined as 14 nM. In addition, in test [3], the Activity is 0%.
As for `CC(C)(N)C(=O)N[C@H](Cc1c[nH]c2ccccc12)c1nnc(CCc2c[nH]c3ccccc23)n1Cc1ccc(Cl)c(Cl)c1`, the Activity in the test with Rattus norvegicus [4] is 0.41 g; in the test with Rattus norvegicus [5], -45%; in test [6], “Partial agonist”; in [3], 28%. Further, the 50% inhibitory concentration (IC50) in test [2] came out at 55 nM.
Regarding `COc1ccccc1Cn1c(CCc2c[nH]c3ccccc23)nnc1[C@@H](Cc1c[nH]c2ccccc12)NC(=O)C(C)(C)N`, the Activity entry in test [1] (filed as partial agonist) is “Partial agonist”; in test [3], 50%.
`COc1ccc(Cn2c(CCCc3c[nH]c4ccccc34)nnc2[C@@H](Cc2c[nH]c3ccccc23)NC(=O)C(C)(C)N)cc1`: in test [1], the Kb was 12 nM. Moreover, the IC50 in [2] was determined as 145 nM. Besides, the Activity in test [3] turned out to be 0%.
With `COc1ccccc1Cn1c(Cc2ccccc2)nnc1[C@@H](Cc1c[nH]c2ccccc12)NC(=O)C(C)(C)N`, the figures for the Activity entry in test [1] (filed as partial agonist) and in test [3] were “Partial agonist” and 66%, respectively. In [2], this molecule had a concentration for half-maximal inhibition (IC50) of 410 nM.
